Laboratory results: ChEMBL document CHEMBL1147081, “Structure of the deacetylase LpxC bound to the antibiotic CHIR-090: Time-dependent inhibition and specificity in ligand binding” (Proc Natl Acad Sci U S A, 2007)
Substitutions are numbered along the chain they refer to. Numbers in names are those of the source.

Assays:
[1] = substrate: C[C@@H](O)[C@H](NC(=O)c1ccc(C#Cc2ccc(CN3CCOCC3)cc2)cc1)C(=O)NO; test: Activity of Rhizobium leguminosarum LpxC S214G mutant
Procedure, shortened: (§1)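 Wild-type and site-directed mutant LpxC (E. coli, R. leguminosarum) expressed and purified, then assayed by a previously described method. Substrate was UDP-3-O-(R-3-hydroxymyristoyl)-N-acetylglucosamine, varied for Michaelis–Menten analysis. KM and kcat came from data sets pooling multiple independent experiments.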

[2] = substrate: C[C@@H](O)[C@H](NC(=O)c1ccc(C#Cc2ccc(CN3CCOCC3)cc2)cc1)C(=O)NO; test: Ratio of Kcat to Km of Rhizobium leguminosarum LpxC S214G mutant; procedure, shortened: as §1
[3] = substrate: C[C@@H](O)[C@H](NC(=O)c1ccc(C#Cc2ccc(CN3CCOCC3)cc2)cc1)C(=O)NO; test: Ratio of Kcat to Km of Rhizobium leguminosarum LpxC W206Q/S214G mutant; procedure, shortened: as §1
[4] = substrate: C[C@@H](O)[C@H](NC(=O)c1ccc(C#Cc2ccc(CN3CCOCC3)cc2)cc1)C(=O)NO; test: Activity of Rhizobium leguminosarum LpxC W206Q/S214G mutant; procedure, shortened: as §1
[5] = substrate: C[C@@H](O)[C@H](NC(=O)c1ccc(C#Cc2ccc(CN3CCOCC3)cc2)cc1)C(=O)NO; test: Ratio of Kcat to Km for Escherichia coli LpxC; procedure, shortened: as §1
[6] = substrate: C[C@@H](O)[C@H](NC(=O)c1ccc(C#Cc2ccc(CN3CCOCC3)cc2)cc1)C(=O)NO; test: Activity of Escherichia coli LpxC; procedure, shortened: as §1
[7] = substrate: C[C@@H](O)[C@H](NC(=O)c1ccc(C#Cc2ccc(CN3CCOCC3)cc2)cc1)C(=O)NO; test: Activity of Escherichia coli LpxC Q202W/G210S mutant; procedure, shortened: as §1
[8] = substrate: C[C@@H](O)[C@H](NC(=O)c1ccc(C#Cc2ccc(CN3CCOCC3)cc2)cc1)C(=O)NO; test: Ratio of Kcat to Km of Escherichia coli LpxC Q202W/G210S mutant; procedure, shortened: as §1

B1: UDP-3-O-acyl-N-acetylglucosamine deacetylase (Rhizobium leguminosarum bv. trifolii (strain WSM1325)), C6ARS9 S214G (protein)
chain: MAIGLLGFQTTVSRPVTLSGTGVHSGAEVSITLNPAESDTGVVFQRLHDNGDITELKAVSSQVGNTDLCTVLGFSPAHSVATIEHVMAAVYALGLDNVVIEVQGSEMPIMDGSSLPFVEAIEQVGLVSLGVKRRYIRITKPVRIEHGGSWSEFRPYDGTRFEVEIDFECPLIGRQKWAGDMTPAVFKAELSRARTFGFMRDVERLWASGHALGGSLENSVVISDDNTVINVEGLRYAKDEFVRHKTLDAVGDLSLAGVQFIGCYRSYRGGHKMNANALKALLADSSAYEVVETSTPRQRVAARELIAVSASEFAPWSA
Km [1]: 3.9 µM | kcat [1]: 0.12 s⁻¹ | kcat/Km [2]: 3.1 10^4/M/s

B2: UDP-3-O-acyl-N-acetylglucosamine deacetylase (Rhizobium leguminosarum bv. trifolii (strain WSM1325)), C6ARS9 W206Q,S214G (protein)
chain: B1 chain with W206Q
kcat/Km [3]: 1.4 10^4/M/s | Km [4]: 10 µM | kcat [4]: 0.14 s⁻¹

B3: UDP-3-O-acyl-N-acetylglucosamine deacetylase (Escherichia coli K-12), P0A725 (protein)
chain: MIKQRTLKRIVQATGVGLHTGKKVTLTLRPAPANTGVIYRRTDLNPPVDFPADAKSVRDTMLCTCLVNEHDVRISTVEHLNAALAGLGIDNIVIEVNAPEIPIMDGSAAPFVYLLLDAGIDELNCAKKFVRIKETVRVEDGDKWAEFKPYNGFSLDFTIDFNHPAIDSSNQRYAMNFSADAFMRQISRARTFGFMRDIEYLQSRGLCLGGSFDCAIVVDDYRVLNEDGLRFEDEFVRHKMLDAIGDLFMCGHNIIGAFTAYKSGHALNNKLLQAVLAKQEAWEYVTFQDDAELPLAFKAPSAVLA
kcat/Km [5]: 1.1 10^6/M/s | Km [6]: 4 µM | kcat [6]: 4.2 s⁻¹

B4: UDP-3-O-acyl-N-acetylglucosamine deacetylase (Escherichia coli K-12), P0A725 Q202W,G210S (protein)
chain: B3 chain with Q202W, G210S
Km [7]: 11 µM | kcat [7]: 1.6 s⁻¹ | kcat/Km [8]: 1.5 10^6/M/s
